Laboratory results as given in ChEMBL document CHEMBL4152384, “Pyrtriazoles, a Novel Class of Store-Operated Calcium Entry Modulators: Discovery, Biological Profiling, and in Vivo Proof-of-Concept Efficacy in Acute Pancreatitis” (J Med Chem, 2018).
Each block holds one compound with its values, some of them ahead of it. Active and inactive are the calls of the source. No cut-off for these calls is given here.

Experiments:
[1] = biological target: Transient receptor potential cation channel subfamily M member 8 (Homo sapiens) (UniProt Q7Z2W7); test: Antagonist activity at TRPM8 (unknown origin) expressed in HEK cells assessed as inhibition of menthol -mediated calcium increase at 10 uM by fura-2-based assay; type: cell-based
Outline: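 TRPM8-overexpressing Hek cells; calcium rise evoked by menthol (100 μM), test compounds at 10 μM; peak amplitude read out; mean ± SEM of 600 cells from 30 plates on four separate experimental days.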

[2] = biological target: T1, ORAI1/STIM1 (Homo sapiens) (UniProt Q96D31+Q13586); test: Modulation of Orai1/STIM1 (unknown origin) expressed in HEK cells assessed as potentiation of store-operated calcium currents in presence of 20 mM BAPTA by patch clamp assay relative to control; type: cell-based
Outline: (§1)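 Whole-cell ISOC recorded in Hek cells stably overexpressing Orai1 and transiently expressing STIM1; internal solution strongly buffered with 20 mM BAPTA; compound at 10 μM versus untreated control.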

[3] = biological target: Calcium release-activated calcium channel protein 1 (Mus musculus) (UniProt Q8BWG9); test: (§2) Modulation of Orai1 in Stim1-/1 and Stim2-/- MEF cells assessed as induction of store-operated calcium entry by measuring residual activity at 10 uM preincubated for 30 mins followed by tBhQ-mediated Ca2+ depletion and Ca2+ re-addition to extracellular solution measured for 600 secs by Fluo-4 AM-based fluorometric assay relative to control; type: cell-based
[4] = biological target: T2, Stromal interaction molecule 1 & 2/Calcium release-activated calcium channel protein 1 (Mus musculus) (UniProt Q8BWG9+P70302+P83093); test: (§3) Modulation of STIM1/STIM2/Orai1 in mouse BV2 cells assessed as induction of store-operated calcium entry by measuring increase in AUC of calcium entry at 0.3 to 10 uM preincubated for 30 mins followed by tBhQ-mediated Ca2+ depletion and Ca2+ re-addition to extracellular solution measured for 600 secs by Fluo-4 AM-based fluorometric assay relative to control; type: cell-based
Jurkat [5] = test: as §2, with “Induction” for “Modulation”, “store-operated calcium entry” for “Orai1”, “human Jurkat” for “Stim1-/1 and Stim2-/- MEF”; type: cell-based
Jurkat [6] = test: Induction of store-operated calcium entry in human Jurkat cells assessed as induction of store-operated calcium entry at 10 uM preincubated for 30 mins followed by tBhQ-mediated Ca2+ depletion and Ca2+ re-addition to extracellular solution measured for 800 secs by Fluo-4 AM-based fluorometric assay relative to control; type: cell-based
[7] = biological target: T3, Short transient receptor potential channel 1 & 3/Stromal interaction molecule 1/Calcium release-activated calcium channel protein 1 (Homo sapiens) (UniProt Q96D31+Q13507+Q13586+P48995); test: as §2, with “TRPC1/TRPC3/STIM1/Orai1” for “Orai1”, “HEK” for “Stim1-/1 and Stim2-/- MEF”, “uM in presence of shTRPC1” for “uM”; type: cell-based
[8] = biological target: T2, Stromal interaction molecule 1 & 2/Calcium release-activated calcium channel protein 1 (Mus musculus); test: as §3, with “residual activity” for “increase in AUC of calcium entry”, “at” for “at 0.3 to”; type: cell-based
[9] = biological target: T3, Short transient receptor potential channel 1 & 3/Stromal interaction molecule 1/Calcium release-activated calcium channel protein 1 (Homo sapiens); test: as §3, with “TRPC1/TRPC3/STIM1/Orai1” for “STIM1/STIM2/Orai1”, “HEK” for “mouse BV2”, “slope” for “AUC of calcium entry”; type: cell-based
[10] = biological target: T2, Stromal interaction molecule 1 & 2/Calcium release-activated calcium channel protein 1 (Mus musculus); test: as §3, with “peak amplitude” for “AUC of calcium entry”; type: cell-based
[11] = biological target: T2, Stromal interaction molecule 1 & 2/Calcium release-activated calcium channel protein 1 (Mus musculus); test: as §3, with “slope” for “AUC of calcium entry”; type: cell-based
[12] = biological target: T3, Short transient receptor potential channel 1 & 3/Stromal interaction molecule 1/Calcium release-activated calcium channel protein 1 (Homo sapiens); test: as §2, with “TRPC1/TRPC3/STIM1/Orai1” for “Orai1”, “HEK” for “Stim1-/1 and Stim2-/- MEF”; type: cell-based
[13] = biological target: Transient receptor potential cation channel subfamily V member 1 (Homo sapiens) (UniProt Q8NER1); test: Antagonist activity at TRPV1 (unknown origin) expressed in HEK cells assessed as inhibition of capsaicin-induced calcium increase at 10 uM by fura-2-based assay; type: cell-based
Outline: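 TRPV1-overexpressing Hek cells; calcium rise evoked by capsaicin (100 nM), test compounds at 10 μM; peak amplitude read out; mean ± SEM of 600 cells from 30 plates on four separate experimental days.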

[14] = biological target: T1, ORAI1/STIM1 (Homo sapiens); test: Modulation of Orai1/STIM1 (unknown origin) expressed in HEK cells assessed as potentiation of store-operated calcium currents in presence of 20 mM BAPTA and 150 nM Ca2+ containing internal solution by patch clamp assay relative to control; type: cell-based
[15] = tested on: voltage-gated calcium channel (Mus musculus); test: Antagonist activity at voltage-gated calcium channels in C57/BL6 mouse cerebellar granule cells assessed as inhibition of KCl-induced voltage dependent calcium entry at 10 uM by fura-2-based assay
Jurkat [16] = test: (§4) Induction of store-operated calcium entry in human Jurkat cells assessed as induction of store-operated calcium entry by measuring increase in AUC of calcium entry at 0.3 to 10 uM preincubated for 30 mins followed by tBhQ-mediated Ca2+ depletion and Ca2+ re-addition to extracellular solution measured for 600 secs by Fluo-4 AM-based fluorometric assay relative to control; type: cell-based
Jurkat [17] = test: as §4, with “peak amplitude” for “AUC of calcium entry”; type: cell-based
[18] = biological target: T3, Short transient receptor potential channel 1 & 3/Stromal interaction molecule 1/Calcium release-activated calcium channel protein 1 (Homo sapiens); test: as §3, with “TRPC1/TRPC3/STIM1/Orai1” for “STIM1/STIM2/Orai1”, “HEK” for “mouse BV2”; type: cell-based
[19] = tested on: voltage-gated calcium channel (Mus musculus); test: Antagonist activity at voltage-gated calcium channels in C57/BL6 mouse cerebellar granule cells assessed as inhibition of KCl-induced voltage dependent calcium entry at 10 uM by fura-2-based assay; remark: listed apart in the source
[20] = biological target: T3, Short transient receptor potential channel 1 & 3/Stromal interaction molecule 1/Calcium release-activated calcium channel protein 1 (Homo sapiens); test: as §3, with “TRPC1/TRPC3/STIM1/Orai1” for “STIM1/STIM2/Orai1”, “HEK” for “mouse BV2”, “peak amplitude” for “AUC of calcium entry”; type: cell-based
[21] = biological target: T2, Stromal interaction molecule 1 & 2/Calcium release-activated calcium channel protein 1 (Mus musculus); test: as §3, with “entry” for “entry by measuring increase in AUC of calcium entry”, “at” for “at 0.3 to”, “800” for “600”; type: cell-based
Outline: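 Microplate Fluo-4 assay in mouse microglial BV-2 cells. Stores emptied with tBhQ (50 μM) in presence of compound (10 μM); extracellular Ca2+ re-added after 600 s and intracellular Ca2+ read fluorimetrically; SOCE expressed versus control.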

[22] = biological target: T3, Short transient receptor potential channel 1 & 3/Stromal interaction molecule 1/Calcium release-activated calcium channel protein 1 (Homo sapiens); test: (§5) Modulation of TRPC1/TRPC3/STIM1/Orai1 in HEK cells assessed as induction of store-operated calcium entry at 10 uM preincubated for 30 mins followed by tBhQ-mediated Ca2+ depletion and Ca2+ re-addition to extracellular solution measured for 800 secs by Fluo-4 AM-based fluorometric assay relative to control; type: cell-based
Homo sapiens = organism: Homo sapiens; test: Modulation of Orai1/STIM1 (unknown origin) expressed in HEK cells assessed as potentiation of store-operated calcium currents by measuring reduction in time constant of channel activation in presence of 20 mM BAPTA and 150 nM Ca2+ containing internal solution by patch clamp assay relative to control; type: cell-based
Jurkat [23] = test: as §4, with “slope” for “AUC of calcium entry”; type: cell-based
[24] = Drug metabolism in CD1 mouse liver microsomes assessed as 1-(4-(4-(3-Carboxyphenyl)-1H-1,2,3-triazol-1-yl)phenyl)-5-(trifluoromethyl)-1H-pyrazole-4-carboxylic Acid metabolite formation at 50 uM after 60 mins by mass spectroscopic analysis; type: ADME, microsome
[25] = biological target: T3, Short transient receptor potential channel 1 & 3/Stromal interaction molecule 1/Calcium release-activated calcium channel protein 1 (Homo sapiens); test: as §5, with “entry by measuring residual activity” for “entry”, “100” for “10”, “600” for “800”; type: cell-based
[26] = biological target: Stromal interaction molecule 1 & 2/Calcium release-activated calcium channel protein 1 (Homo sapiens, UniProt Q13586+Q96D31+Q9P246); test: Inhibition of STIM1/STIM2/Orai1 (unknown origin) expressed in mouse BV2 cells assessed as induction of store-operated calcium entry by measuring residual activity preincubated for 30 mins followed by tBhQ, mediated Ca2+ depletion and re-addition measured for 600 secs by Fluo-4 AM-based fluorometric assay; type: cell-based
[27] = Metabolic stability in CD1 mouse plasma assessed as residual compound level at 50 uM after 30 mins by LC-UV analysis; type: ADME, cell-free; conditions: read-out: Stability
Outline: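 Compounds incubated in mouse plasma for 30 min; percentage of residual substrate determined.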

Jurkat [28] = test: as §4, with “residual activity” for “increase in AUC of calcium entry”, “100” for “0.3 to 10”; type: cell-based
[29] = as §4, with “residual activity” for “increase in AUC of calcium entry at 0.3 to 10 uM”; type: cell-based
[30] = biological target: Short transient receptor potential channel 1 & 3/Stromal interaction molecule 1/Calcium release-activated calcium channel protein 1 (Homo sapiens, UniProt P48995+Q13507+Q13586+Q96D31); test: as §5, with “by measuring residual activity” for “at 10 uM”, “600” for “800”; type: cell-based
[31] = biological target: T1, ORAI1/STIM1 (Homo sapiens); test: Inhibition of Orai1/STIM1 (unknown origin) expressed in HEK cells assessed as reduction in store-operated calcium currents at 10 uM by patch clamp assay relative to control; type: cell-based; outline: as §1
[32] = Cytotoxicity against HEK cells assessed as cell viability at 10 uM by MTT assay relative to control; type: cell-based; conditions: human, read-out: Activity
Outline: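 Hek cells treated 24 h with compound at 10 μM; viability determined by MTT assay.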

[33] = biological target: T2, Stromal interaction molecule 1 & 2/Calcium release-activated calcium channel protein 1 (Mus musculus); test: as §3, with “residual activity” for “increase in AUC of calcium entry”, “100” for “0.3 to 10”; type: cell-based
[34] = Drug level in CD1 mouse liver microsomes treated with 3-(1-(4-(4-((Pentan-2-yloxy)carbonyl)-5-(trifluoromethyl)-1H-pyrazol-1-yl)-phenyl)-1H-1,2,3-triazol-4-yl)benzoic acid at 50 uM after 60 mind by mass spectroscopic analysis; type: ADME, microsome

T1 sequence (Q13586 23-685 partner limits assumed): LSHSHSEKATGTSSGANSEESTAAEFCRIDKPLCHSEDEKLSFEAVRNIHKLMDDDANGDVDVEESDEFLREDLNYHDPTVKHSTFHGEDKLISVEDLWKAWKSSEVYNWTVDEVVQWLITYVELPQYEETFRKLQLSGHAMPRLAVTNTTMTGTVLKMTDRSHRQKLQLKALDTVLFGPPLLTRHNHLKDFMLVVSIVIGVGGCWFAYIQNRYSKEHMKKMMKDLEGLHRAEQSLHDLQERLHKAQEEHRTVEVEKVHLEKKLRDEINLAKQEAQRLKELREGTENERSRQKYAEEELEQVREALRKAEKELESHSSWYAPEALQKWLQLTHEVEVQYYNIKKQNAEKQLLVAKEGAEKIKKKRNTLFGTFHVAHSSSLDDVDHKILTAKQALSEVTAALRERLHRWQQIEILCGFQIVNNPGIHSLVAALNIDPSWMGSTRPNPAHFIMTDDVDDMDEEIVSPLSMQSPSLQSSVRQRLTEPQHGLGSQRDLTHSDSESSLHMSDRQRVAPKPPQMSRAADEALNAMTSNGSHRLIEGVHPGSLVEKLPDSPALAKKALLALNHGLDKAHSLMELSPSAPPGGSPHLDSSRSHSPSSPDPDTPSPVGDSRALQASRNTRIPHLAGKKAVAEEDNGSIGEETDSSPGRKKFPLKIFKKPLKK
T1 sequence (Q96D31 whole entry): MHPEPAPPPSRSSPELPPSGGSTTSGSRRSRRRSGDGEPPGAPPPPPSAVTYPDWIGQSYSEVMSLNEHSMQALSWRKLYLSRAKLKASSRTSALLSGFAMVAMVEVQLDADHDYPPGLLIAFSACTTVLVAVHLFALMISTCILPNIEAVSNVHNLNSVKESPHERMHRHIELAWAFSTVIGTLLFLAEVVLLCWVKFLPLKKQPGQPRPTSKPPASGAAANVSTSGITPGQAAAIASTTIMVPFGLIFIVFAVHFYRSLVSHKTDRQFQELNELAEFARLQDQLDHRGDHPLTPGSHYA
T3 sequence (P48995 whole entry partner): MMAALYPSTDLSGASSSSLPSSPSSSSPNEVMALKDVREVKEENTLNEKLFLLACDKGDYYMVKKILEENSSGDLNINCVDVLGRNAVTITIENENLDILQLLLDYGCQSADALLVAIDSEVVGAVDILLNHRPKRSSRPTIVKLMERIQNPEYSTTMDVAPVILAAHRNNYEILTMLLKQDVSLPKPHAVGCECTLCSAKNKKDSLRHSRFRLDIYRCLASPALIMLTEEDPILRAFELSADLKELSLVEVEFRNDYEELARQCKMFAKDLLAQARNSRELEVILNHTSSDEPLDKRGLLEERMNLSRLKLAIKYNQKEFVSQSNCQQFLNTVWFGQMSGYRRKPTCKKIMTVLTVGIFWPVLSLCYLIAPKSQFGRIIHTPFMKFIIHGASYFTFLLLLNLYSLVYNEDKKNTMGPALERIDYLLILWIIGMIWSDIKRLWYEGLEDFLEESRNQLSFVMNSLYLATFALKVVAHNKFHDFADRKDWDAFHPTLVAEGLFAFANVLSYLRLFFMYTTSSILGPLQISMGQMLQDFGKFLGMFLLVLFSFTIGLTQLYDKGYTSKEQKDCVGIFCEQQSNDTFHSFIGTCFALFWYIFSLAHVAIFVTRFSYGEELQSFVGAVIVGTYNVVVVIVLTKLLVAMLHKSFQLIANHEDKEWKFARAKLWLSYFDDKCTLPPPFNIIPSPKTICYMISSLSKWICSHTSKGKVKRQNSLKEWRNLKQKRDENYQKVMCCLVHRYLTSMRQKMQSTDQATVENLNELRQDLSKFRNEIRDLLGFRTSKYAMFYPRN
T3 sequence (Q13507 whole entry partner): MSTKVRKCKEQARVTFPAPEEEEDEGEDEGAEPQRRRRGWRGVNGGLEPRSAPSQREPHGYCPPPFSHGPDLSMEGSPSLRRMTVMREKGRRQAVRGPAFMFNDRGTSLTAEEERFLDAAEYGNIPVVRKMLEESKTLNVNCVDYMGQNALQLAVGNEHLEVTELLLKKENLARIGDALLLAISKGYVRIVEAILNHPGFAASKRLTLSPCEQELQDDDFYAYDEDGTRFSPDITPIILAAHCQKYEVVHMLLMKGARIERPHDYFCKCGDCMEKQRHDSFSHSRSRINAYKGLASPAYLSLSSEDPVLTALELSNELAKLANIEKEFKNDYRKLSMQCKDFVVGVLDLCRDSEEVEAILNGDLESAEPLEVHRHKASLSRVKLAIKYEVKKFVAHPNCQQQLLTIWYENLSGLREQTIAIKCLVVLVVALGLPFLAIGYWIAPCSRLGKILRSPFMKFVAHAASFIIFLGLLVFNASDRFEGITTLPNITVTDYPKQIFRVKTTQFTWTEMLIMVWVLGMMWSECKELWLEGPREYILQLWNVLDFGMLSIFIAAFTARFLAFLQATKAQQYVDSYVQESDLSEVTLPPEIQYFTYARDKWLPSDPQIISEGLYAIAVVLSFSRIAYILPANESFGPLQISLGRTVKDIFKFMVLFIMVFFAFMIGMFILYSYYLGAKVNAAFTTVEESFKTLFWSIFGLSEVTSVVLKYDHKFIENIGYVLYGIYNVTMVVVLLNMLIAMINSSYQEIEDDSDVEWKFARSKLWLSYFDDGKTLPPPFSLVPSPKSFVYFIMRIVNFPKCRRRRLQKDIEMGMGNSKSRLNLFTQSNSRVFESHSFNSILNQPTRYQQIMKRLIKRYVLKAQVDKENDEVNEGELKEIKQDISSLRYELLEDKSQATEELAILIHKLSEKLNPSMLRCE
T3 sequence (Q13586 23-685 partner limits assumed): as the sequence (Q13586 23-685 partner limits assumed) above
T3 sequence (Q96D31 whole entry): as the sequence (Q96D31 whole entry) above
Chain of Transient receptor potential cation channel subfamily V member 1 (Homo sapiens) (Q8NER1 whole entry): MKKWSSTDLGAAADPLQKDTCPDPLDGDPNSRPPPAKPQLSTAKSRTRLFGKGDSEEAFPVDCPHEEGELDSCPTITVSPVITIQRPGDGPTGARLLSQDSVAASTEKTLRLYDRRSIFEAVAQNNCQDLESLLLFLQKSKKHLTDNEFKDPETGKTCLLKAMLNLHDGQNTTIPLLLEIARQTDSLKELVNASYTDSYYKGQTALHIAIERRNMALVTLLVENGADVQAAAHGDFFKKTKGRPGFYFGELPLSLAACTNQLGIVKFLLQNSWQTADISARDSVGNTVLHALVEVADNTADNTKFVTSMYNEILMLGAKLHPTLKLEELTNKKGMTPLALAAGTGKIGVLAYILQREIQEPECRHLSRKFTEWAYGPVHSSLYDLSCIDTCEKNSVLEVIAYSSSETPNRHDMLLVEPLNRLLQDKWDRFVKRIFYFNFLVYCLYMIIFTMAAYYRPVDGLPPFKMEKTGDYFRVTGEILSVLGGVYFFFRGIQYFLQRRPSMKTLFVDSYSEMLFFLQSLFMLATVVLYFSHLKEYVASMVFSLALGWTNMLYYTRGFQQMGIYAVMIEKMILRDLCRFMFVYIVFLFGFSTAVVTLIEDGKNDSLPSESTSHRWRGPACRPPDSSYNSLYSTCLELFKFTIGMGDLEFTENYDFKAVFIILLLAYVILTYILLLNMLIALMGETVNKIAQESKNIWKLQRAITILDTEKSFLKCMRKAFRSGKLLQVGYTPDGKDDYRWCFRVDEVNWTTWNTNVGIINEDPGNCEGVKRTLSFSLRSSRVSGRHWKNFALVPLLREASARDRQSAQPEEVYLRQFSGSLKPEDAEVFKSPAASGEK
Chain of Transient receptor potential cation channel subfamily M member 8 (Homo sapiens) (Q7Z2W7 whole entry, looked up): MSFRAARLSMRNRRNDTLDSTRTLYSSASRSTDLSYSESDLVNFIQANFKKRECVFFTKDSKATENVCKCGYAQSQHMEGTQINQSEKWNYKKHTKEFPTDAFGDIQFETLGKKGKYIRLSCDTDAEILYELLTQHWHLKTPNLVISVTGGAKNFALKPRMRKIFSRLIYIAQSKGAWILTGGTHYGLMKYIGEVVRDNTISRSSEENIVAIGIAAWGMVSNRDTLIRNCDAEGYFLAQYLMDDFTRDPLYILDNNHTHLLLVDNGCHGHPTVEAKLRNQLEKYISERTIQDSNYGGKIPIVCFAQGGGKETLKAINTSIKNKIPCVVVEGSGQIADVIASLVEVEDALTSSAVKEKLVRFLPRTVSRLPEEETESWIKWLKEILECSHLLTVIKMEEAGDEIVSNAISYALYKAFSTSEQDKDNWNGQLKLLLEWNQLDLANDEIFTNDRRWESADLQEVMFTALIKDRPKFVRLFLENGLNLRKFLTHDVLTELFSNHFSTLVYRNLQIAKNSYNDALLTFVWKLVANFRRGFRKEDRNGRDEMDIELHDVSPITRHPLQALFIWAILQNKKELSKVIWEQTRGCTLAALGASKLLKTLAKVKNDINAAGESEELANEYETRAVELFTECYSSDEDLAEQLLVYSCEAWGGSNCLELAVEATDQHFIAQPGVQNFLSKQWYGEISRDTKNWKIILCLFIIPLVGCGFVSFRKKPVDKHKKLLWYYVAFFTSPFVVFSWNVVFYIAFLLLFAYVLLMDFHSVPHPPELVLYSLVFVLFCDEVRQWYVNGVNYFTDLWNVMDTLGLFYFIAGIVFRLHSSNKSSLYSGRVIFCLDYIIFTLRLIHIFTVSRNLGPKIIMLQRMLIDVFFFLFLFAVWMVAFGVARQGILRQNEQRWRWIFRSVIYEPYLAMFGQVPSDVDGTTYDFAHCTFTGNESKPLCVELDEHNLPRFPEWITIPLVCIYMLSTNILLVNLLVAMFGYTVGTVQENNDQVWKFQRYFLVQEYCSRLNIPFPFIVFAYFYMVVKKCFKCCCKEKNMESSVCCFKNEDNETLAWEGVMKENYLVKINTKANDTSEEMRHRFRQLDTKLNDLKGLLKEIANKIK
Chain of Calcium release-activated calcium channel protein 1 (Mus musculus) (Q8BWG9 whole entry): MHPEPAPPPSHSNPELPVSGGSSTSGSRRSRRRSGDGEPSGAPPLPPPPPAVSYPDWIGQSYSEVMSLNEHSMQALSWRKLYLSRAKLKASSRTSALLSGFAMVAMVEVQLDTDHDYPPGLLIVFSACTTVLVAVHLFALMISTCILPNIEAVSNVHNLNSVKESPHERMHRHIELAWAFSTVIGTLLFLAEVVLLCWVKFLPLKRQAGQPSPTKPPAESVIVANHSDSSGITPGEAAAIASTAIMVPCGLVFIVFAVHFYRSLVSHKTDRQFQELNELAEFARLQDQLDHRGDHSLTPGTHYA

inhibition [1]: inactive | Activity [2]: Active | Activity [3]: Active | Activity [4]: Active | Activity [7]: Active | Activity [8]: 198% | Activity [9]: Active | Activity [10]: Active | Activity [11]: Active | Activity [12]: 213% | inhibition [13]: inactive | Activity [14]: inactive | inhibition [15]: inactive | Activity [18]: Active | inhibition [19]: inactive | Activity [20]: Active | Activity [21]: Active | Activity [22]: Active
Structure (SMILES): O=C(O)c1ccc(-c2cn(-c3ccc(-n4nc(C(F)(F)F)cc4C(F)(F)F)cc3)nn2)cc1
Activity (Jurkat [5]): 236% | Activity (Jurkat [6]): Active | Activity (Jurkat [16]): Active | Activity (Jurkat [17]): Active | Activity (Homo sapiens): Active | Activity (Jurkat [23]): Active

inhibition [1]: inactive | Drug metabolism [24]: Metabolite_Notdetected | residual activity [25]: < 100% | IC50 [26]: 4900 nM | remaining at 0.5 h, 50 µM [27]: 0% | Activity [8]: 54.7% | IC50 [29]: 600 nM | Activity [12]: 12.8% | inhibition [13]: Active | inhibition [15]: inactive | inhibition [19]: inactive | IC50 [30]: 600 nM | inhibition [31]: 40% | residual activity [33]: < 100%
Structure (SMILES): CCOC(=O)c1cnn(-c2ccc(-n3cc(-c4cccc(C(=O)O)c4)nn3)cc2)c1C(F)(F)F
Activity (Jurkat [5]): 12.8% | residual activity (Jurkat [28]): < 100% | viability at 10 µM [32]: 84%

Drug uptake [34]: Active
Structure (SMILES): CCCC(C)OC(=O)c1cnn(-c2ccc(-n3cc(-c4cccc(C(=O)O[C@@H]5O[C@H](C(=O)O)[C@@H](O)[C@H](O)[C@H]5O)c4)nn3)cc2)c1C(F)(F)F (some centres not stated)
